Results as given in ChEMBL document CHEMBL1128256, “Synthesis, biological evaluation, and structure analysis of a series of new 1,5-anhydrohexitol nucleosides” (J Med Chem, 1995).
≈ marks a conversion by molar mass, not a printed value.

What was measured:
E6SM [1] = test: Tested for the minimum inhibitory concentration required to reduce herpes simplex virus type 2 (HSV-2) strain G induced cytopathogenicity by 50%.; type: functional; conditions: Homo sapiens
Summary of the method: (§1)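 Inhibition of virus-induced cytopathogenicity in human embryonic skin-muscle (E6SM) fibroblasts seeded in 96-well trays. Viruses were HSV-1 (KOS, F, McIntyre), TK- HSV-1 B2006, TK-/TK+ HSV-1 clinical isolate VMW-1837 and HSV-2 (G, 196, Lyons). […] MCC is the lowest concentration giving microscopically detectable alteration of normal cell morphology; highest concentration tested was 400 µg/mL.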

HEL [2] = test: Tested for the inhibitory concentration required to reduce TK+ Varicella-Zoster virus (TK+ VZV) strain YS plaque formation by 50%; type: functional, cell-based; conditions: Homo sapiens
HEL [3] = test: Tested for the inhibitory concentration required to reduce cytomegalovirus (CMV) strain Davis plaque formation by 50%.; type: functional, cell-based; conditions: Homo sapiens
Summary of the method: (§2)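 Virus plaque formation assay in human embryonic lung (HEL) cells seeded in 96-well trays. Targets were TK+ VZV (Oka, YS), TK- VZV (07/1, YS/R) and CMV (AD169, Davis). Value is the concentration that reduces plaque number by 50%. Cytotoxicity in HEL cells was taken as the concentration that reduces cell growth by 50%.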

E6SM [4] = test: Tested for the minimum inhibitory concentration required to reduce vesicular stomatitis virus(VSV) induced cytopathogenicity by 50%; type: functional; conditions: Homo sapiens
HEL [5] = test: Tested for the inhibitory concentration required to reduce TK+ Varicella-Zoster virus (TK+ VZV) strain OKA plaque formation by 50%.; type: functional, cell-based; conditions: Homo sapiens
E6SM [6] = test: Tested for the minimum inhibitory concentration required to reduce herpes simplex virus type 1 (HSV-1) strain KOS induced cytopathogenicity by 50%.; type: functional; conditions: Homo sapiens; summary of the method: as §1
E6SM [7] = test: Tested for the minimum cytotoxic concentration required to cause a microscopically detectable alteration of normal cell morphology in human embryonic skin muscle (E6SM) fibroblast cell cultures.; type: functional; summary of the method: as §1
E6SM [8] = test: Tested for the minimum inhibitory concentration required to reduce thymidine kinase deficient herpes simplex virus type 1 (TK- HSV-1) strain B2006 induced cytopathogenicity by 50%.; type: functional; conditions: Homo sapiens; summary of the method: as §1
E6SM [9] = test: Tested for the minimum inhibitory concentration required to reduce herpes simplex virus type 1 (TK- / TK+ HSV-1) strain VMW-1837 induced cytopathogenicity by 50%.; type: functional; conditions: Homo sapiens; summary of the method: as §1
HEL [10] = test: Tested for the inhibitory concentration required to reduce thymidine kinase deficient Varicella-Zoster virus (TK- VZV) strain 07/1 plaque formation by 50%.; type: functional, cell-based; conditions: Homo sapiens
HEL [11] = test: Tested for the inhibitory concentration required to reduce cytomegalovirus (CMV) strain AD-169 plaque formation by 50%.; type: functional, cell-based; conditions: Homo sapiens; summary of the method: as §2
HEL [12] = test: Tested for the inhibitory concentration required to reduce thymidine kinase deficient Varicella-Zoster virus (TK- VZV) strain YS/R plaque formation by 50%.; type: functional, cell-based; conditions: Homo sapiens
HEL [13] = test: Tested for the cytotoxic concentration, required to reduce cell growth by 50% in human embryonic lung (HEL) cells.; type: functional; summary of the method: as §2
E6SM [14] = test: Tested for the minimum inhibitory concentration required to reduce vaccinia virus(VV) induced cytopathogenicity by 50%.; type: functional; conditions: Homo sapiens
HEL [15] = test: Tested for the 50% inhibitory concentration required to reduce TK+ Varicella-Zoster virus (TK+ VZV) strain YS plaque formation by 50%; type: functional, cell-based; conditions: Homo sapiens; summary of the method: as §2
E6SM [16] = test: Tested for the minimum inhibitory concentration required to reduce herpes simplex virus type 2 (HSV-2) strain Lyons induced cytopathogenicity by 50%.; type: functional; conditions: Homo sapiens; summary of the method: as §1
E6SM [17] = test: Tested for the minimum inhibitory concentration required to reduce herpes simplex virus type 1 (HSV-1) strain F induced cytopathogenicity by 50%.; type: functional; conditions: Homo sapiens; summary of the method: as §1
E6SM [18] = test: Tested for the minimum inhibitory concentration required to reduce herpes simplex virus type 2 (HSV-2) strain 196 induced cytopathogenicity by 50%.; type: functional; conditions: Homo sapiens; summary of the method: as §1
E6SM [19] = test: Tested for the minimum inhibitory concentration required to reduce herpes simplex virus type 1 (HSV-1) strain McIntyre induced cytopathogenicity by 50%.; type: functional; conditions: Homo sapiens; summary of the method: as §1

Compound | MIC (E6SM [1]) | IC50 (HEL [2]) | IC50 (HEL [3]) | MIC (E6SM [4]) | IC50 (HEL [5]) | MIC (E6SM [6]) | MCC (E6SM [7]) | MIC (E6SM [8]) | MIC (E6SM [9]) | IC50 (HEL [10]) | IC50 (HEL [11]) | IC50 (HEL [12]) | CC50 (HEL [13]) | MIC (E6SM [14]) | IC50 (HEL [15]) | MIC (E6SM [16]) | MIC (E6SM [17]) | MIC (E6SM [18]) | MIC (E6SM [19])
Nc1nc(N)c2ncn(C3COC(CO)C(O)C3)c2n1 (centres undefined) | 0.7 µg/mL (≈ 2.5 µM) | 2 µg/mL (≈ 7.14 µM) | 0.8 µg/mL (≈ 2.85 µM) | > 200 µg/mL | 1.2 µg/mL (≈ 4.28 µM) | 0.2 µg/mL (≈ 0.714 µM) | > 400 µg/mL | 7 µg/mL (≈ 25 µM) | 0.7 µg/mL (≈ 2.5 µM) | 2.4 µg/mL (≈ 8.56 µM) | 2 µg/mL (≈ 7.14 µM) | 5 µg/mL (≈ 17.8 µM) | 25 µg/mL (≈ 89.2 µM) | 7 µg/mL (≈ 25 µM) | – | – | – | – | –
O=c1[nH]c(=O)n([C@H]2C[C@H](O)[C@@H](CO)O2)cc1I [IDOXURIDINE] | 0.2 µg/mL (≈ 0.565 µM) | – | > 50 µg/mL | > 400 µg/mL | 0.17 µg/mL (≈ 0.48 µM) | 0.2 µg/mL (≈ 0.565 µM) | > 400 µg/mL | 40 µg/mL (≈ 113 µM) | 10 µg/mL (≈ 28.2 µM) | 4 µg/mL (≈ 11.3 µM) | 20 µg/mL (≈ 56.5 µM) | 4 µg/mL (≈ 11.3 µM) | > 50 µg/mL | 0.7 µg/mL (≈ 1.98 µM) | 0.4 µg/mL (≈ 1.13 µM) | 0.2 µg/mL (≈ 0.565 µM) | 0.2 µg/mL (≈ 0.565 µM) | 0.2 µg/mL (≈ 0.565 µM) | 1 µg/mL (≈ 2.82 µM)
Nc1nc(=O)n(C2COC(CO)C(O)C2)cc1Cl (centres undefined) | 300 µg/mL (≈ 1090 µM) | > 40 µg/mL | > 40 µg/mL | – | 40 µg/mL (≈ 145 µM) | 300 µg/mL (≈ 1090 µM) | > 400 µg/mL | > 400 µg/mL | 300 µg/mL (≈ 1090 µM) | > 40 µg/mL | > 40 µg/mL | > 40 µg/mL | > 50 µg/mL | – | – | 300 µg/mL (≈ 1090 µM) | 150 µg/mL (≈ 544 µM) | 300 µg/mL (≈ 1090 µM) | 300 µg/mL (≈ 1090 µM)
O=c1[nH]c(=O)n(C2COC(CO)C(O)C2)cc1/C=C/Br (centres undefined) | 150 µg/mL (≈ 432 µM) | 1.4 µg/mL (≈ 4.03 µM) | 23 µg/mL (≈ 66.3 µM) | – | 1.4 µg/mL (≈ 4.03 µM) | 0.4 µg/mL (≈ 1.15 µM) | > 400 µg/mL | > 100 µg/mL | 70 µg/mL (≈ 202 µM) | 20 µg/mL (≈ 57.6 µM) | > 10 µg/mL | 40 µg/mL (≈ 115 µM) | 50 µg/mL (≈ 144 µM) | – | – | 70 µg/mL (≈ 202 µM) | 2 µg/mL (≈ 5.76 µM) | 70 µg/mL (≈ 202 µM) | 0.4 µg/mL (≈ 1.15 µM)
